In BindingDB's records for doi:10.1128/aac.00119-07 (Emory University, 2007):

What was measured:
Reverse transcriptase [1] = target: T1, Reverse transcriptase (Human immunodeficiency virus 1, UniProt Q9WKE8); test: Inhibition of HIV1 LAI reverse transcriptase wild type in presence of 5 mM ATP by heteropolymeric DNA polymerase assay
In short: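 Heteropolymeric DNA assay with 5 mM ATP added: immobilized 18-mer primer, 5′-A12-(GTCA)5 50-mer template, dATP/dGTP/dCTP/BrdUTP at 1.0 μM each, HEPES 50 mM pH 7.3, MgCl2 10 mM. RT 30–100 pM, incubated at 33°C for 180 min. NaOH strand separation, then anti-BrdU-AP detection at 405 nm. IC50 fitted from seven inhibitor concentrations; two to four runs in duplicate.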

Reverse transcriptase [2] = target: T1, Reverse transcriptase; test: Inhibition of HIV1 pNL4-3 reverse transcriptase wild type pNL4-3 by heteropolymeric DNA polymerase assay
In short: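 Heteropolymeric assay without ATP: plate-bound 18-mer DNA primer (~110 nM) with 50-mer 5′-A12-(GTCA)5 template (190 nM). dATP, dGTP, dCTP and BrdUTP at 1.0 μM each, in HEPES 50 mM pH 7.3, MgCl2 10 mM. RT 30–100 pM, 33°C for 180 min, then NaOH dehybridization and anti-BrdU-AP tracer read at 405 nm. IC50 from seven triphosphate concentrations; two to four runs in duplicate.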

IC50 (Reverse transcriptase [1]) [µM] | IC50 (Reverse transcriptase [2]) [µM] | Compound
0.9 | 1.2 | Nc1nc2c(c(=O)[nH]1)NCN2[C@H]1C=C[C@@H](COP(=O)(O)OP(=O)(O)OP(=O)(O)O)C1 [Carbovir-Triphosphate]
1.3 | 1.2 | C[C@@H](Cn1cnc2c(N)ncnc21)OCP(=O)(O)OP(=O)(O)OP(=O)(O)O [Tenofovir diphospahte]
